Hits are enriched below; roughly 4.5% of the tested compounds scored in any of these assays.
OX1R antag-1 – antagonists of human orexin 1 receptor; inhibition, % at 5 µM; CHO/OX1R cells, Fluo-8 calcium fluorescence, orexin A; AID 434989; 330,000 compounds, 0.43% hits; O43613;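 active means inhibition above its plate's threshold, mean inhibition of all tested compounds on the plate plus 3 SD, cut at about 37% in these data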
TAAR1 agonist – human TAAR1 agonism. CHO RD-HGA16 TAAR1, Fluo-8 calcium fluorescence; vehicle wells 0%, saturating PEA agonist 100%. activation, % at 3 µM. 360,000 compounds, 0.99% hits. AID 624467;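 active means activation above the mean activation of all test compounds in the run plus 3 SD, cut at about 38% in these data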
Target sequence (Q96RJ0 whole entry, looked up): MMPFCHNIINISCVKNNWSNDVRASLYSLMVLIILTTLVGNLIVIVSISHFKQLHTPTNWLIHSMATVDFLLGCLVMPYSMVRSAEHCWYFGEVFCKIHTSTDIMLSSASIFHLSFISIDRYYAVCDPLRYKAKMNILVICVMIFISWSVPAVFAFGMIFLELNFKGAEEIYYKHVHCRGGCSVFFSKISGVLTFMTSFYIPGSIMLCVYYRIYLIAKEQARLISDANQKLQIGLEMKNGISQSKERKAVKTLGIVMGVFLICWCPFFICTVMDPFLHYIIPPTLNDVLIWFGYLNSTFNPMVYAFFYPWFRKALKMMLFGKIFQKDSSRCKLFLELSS
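Test system: RD-HGA16 (CHO) cells co-expressing Gα16 and hTAAR1 / Benchmarks: DMSO vehicle as 0%, PEA at EC100 as 100% / Repeats: no replicates (n 1) / Measure: % activation from peak over basal fluorescence ratio, DMSO-to-PEA scaled / Timing: 17-24 h plating, Fluo-8 75 min 37 °C, 30 min RT / Technique: kinetic Fluo-8 calcium fluorescence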
GPR7 antag – blocks human GPR7 receptor signaling. P48145. GPR7-expressing cells, fluorescence antagonist assay. inhibition, % at 4.4 µM. 290,000 compounds, 1.1% hits. AID 1861; in the data active means inhibition above about 16%, passing the limit was not always enough;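 further: cells stimulated with the agonist NPW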
OX1R antag-2 – antagonists of human orexin 1 receptor (OX1R). O43613. OX1R-expressing cells, FRET antagonist read-out. inhibition, % at 6.6 µM. 330,000 compounds, 1.8% hits; in the data active means inhibition mostly above about 38%, no sharp cut-off; inactive means mostly below about 40%
TAAR1 antag – human TAAR1 antagonism; Q96RJ0; CHO RD-HGA16 TAAR1, Fluo-8 calcium fluorescence, antagonist; inhibition, % at 3 µM; 360,000 compounds, 1.5% hits; AID 624466;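 active means inhibition above a per-plate cutoff, the mean inhibition of test compounds on that plate plus 3 SD, cut at about 49% in these data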
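Test system – hTAAR1-expressing CHO RD-HGA16 cells, Gα16-coupled · Also added – β-PEA at EC80 concentration, post-compound challenge · Compound – 3 µM, single point · Incubation – dye loading 75 min at 37 °C, then 30 min room temperature · Measured by – Fluo-8 intracellular calcium dye fluorescence, real-time kinetic reads · Benchmarks – vehicle and agonist controls · Replicates – singlicate, one well per test compound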
CHO parental Ca – signal in parental CHO cells, OX1R antagonist counter-screen; parental CHO-K1, ATP-induced calcium, Fluo-8 fluorescence; inhibition, % at 5.6 µM; 330,000 compounds, 0.63% hits;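 active means inhibition above that plate's mean sample inhibition plus 3 SD, cut at about 26% in these data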
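test system = CHO parental line | reagent = ATP stimulus | measured by = intracellular calcium via Fluo-8 no-wash fluorescent dye | control set = ATP and no-ATP DMSO wells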
nonsel antag count – nonselective antagonism, TAAR1 counter-screen. 2,400 compounds, 77% hits. shares compounds with TAAR1 antag. counterscreen cell line, calcium fluorescence, antagonist mode. inhibition, % at 3 µM; in the data active means inhibition above about 22%;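 further: CHO-Ga16 host cells stimulated with ATP at an EC80 level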
TAAR1 ant conf – human TAAR1 antagonism, confirmed | inhibition, % at 3 µM | 2,400 compounds, 40% hits | TAAR1-expressing cells, fluorescence antagonist read-out | shares compounds with TAAR1 antag; in the data active means inhibition above about 49%;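 further: CHO-Ga16 host cells challenged with agonist PEA near its EC80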
Ga16 ag counter – counter-screen for TAAR1 antagonists: nonselective Ga16 agonists. Ga16-expressing cells, calcium fluorescence, agonist counterscreen. shares compounds with TAAR1 antag. 2,400 compounds, 18% hits. activation, % at 3 µM. AID 651953; in the data active means activation above about 12%
TAAR1 ag count – counter-screen for human TAAR1 antagonists: TAAR1 agonists; 2,400 compounds, 2% hits; hTAAR1 cell line, fluorescence activation, agonist mode; AID 651955; activation, % at 3 µM; shares compounds with TAAR1 antag; in the data active means activation above about 37%;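 further: CHO cells stably expressing TAAR1 with calcium dye readout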
Large screens that a line does not name were inactive (follow-up assays come after a bar, where shown).

COc1ccc([C@H]2CC(=O)C=C(c3cccc(Br)c3)C2)cc1OC	TAAR1 antag 64 (no result: GPR7 antag) | nonsel antag count inactive | TAAR1 ant conf inactive | Ga16 ag counter inactive | TAAR1 ag count inactive
COc1ccc(N(Cc2ccccc2)C(=O)OC(C)(C)C)c(C(=O)N(C)OC)c1	none (no result: GPR7 antag)
COC(=O)c1ccc(/C=C(\C#N)c2ccccn2)cc1	none
CCOC(=O)c1c(-c2ccccc2)nnn1-c1nc(OCC)nc(N2CCCCC2)n1	TAAR1 antag 52.7, CHO parental Ca 52.1 | nonsel antag count 22.9 | TAAR1 ant conf inactive | Ga16 ag counter inactive | TAAR1 ag count inactive
NC(=O)c1nsc(C(=O)N(c2ccccc2)C(C(=O)NCC2CCCO2)c2ccc(F)cc2)c1N (stereo not drawn)	TAAR1 antag 50.8 | nonsel antag count inactive | TAAR1 ant conf inactive | Ga16 ag counter inactive | TAAR1 ag count inactive
CCN(c1ccccc1)S(=O)(=O)c1ccc(Cl)c(C(=O)OCC(=O)c2[nH]c(C)c(C(C)=O)c2C)c1	TAAR1 antag 63.5 | nonsel antag count inactive | TAAR1 ant conf inactive | Ga16 ag counter inactive | TAAR1 ag count inactive
Cc1ccc(C)c(OCCC(=O)OCC(=O)N2CCN(S(=O)(=O)c3ccc(Cl)cc3)CC2)c1	none (no result: GPR7 antag)
S=C1NCc2cncnc2N1	none (no result: OX1R antag-1, GPR7 antag, OX1R antag-2, CHO parental Ca)
COCCNC(=O)c1ccc(N2CC3CC(C2)c2cccc(=O)n2C3)c(NC(=O)c2ccc(C(C)(C)C)cc2)c1 (stereo not drawn)	none (no result: OX1R antag-1, GPR7 antag, OX1R antag-2, CHO parental Ca)
COc1c(Cl)c(=O)oc2ccc(Cl)cc12	none (no result: OX1R antag-1, GPR7 antag, OX1R antag-2, CHO parental Ca)
COc1ccccc1NC(=O)Nc1nc(CC(=O)N2CCN(c3ccccc3F)CC2)cs1	TAAR1 antag 65 (no result: GPR7 antag) | nonsel antag count 29 | TAAR1 ant conf inactive | Ga16 ag counter inactive | TAAR1 ag count inactive
O=C(NCc1ccccc1)C(c1ccc(O)cc1)N(C(=O)c1cnccn1)c1ccccc1 (stereo not drawn)	TAAR1 antag 62.7 | nonsel antag count 33.7 | TAAR1 ant conf 52.6 | Ga16 ag counter inactive | TAAR1 ag count inactive
COc1ccccc1CNC(=O)c1cc(-c2cccnc2)nc2ccccc12	TAAR1 antag 74 | nonsel antag count 23 | TAAR1 ant conf inactive | Ga16 ag counter inactive | TAAR1 ag count inactive
COc1ccc(C[C@H]2CN3C(=NC[C@@H]3Cc3ccccc3)N2CCNC(=O)c2ccc(C)c(Br)c2)cc1	none (no result: TAAR1 agonist, TAAR1 antag)
O=C(NCc1nc2ccccc2[nH]1)C1=C[C@@H](c2csc3ccccc23)C[C@@H](OCc2ccc(CO)cc2)O1	none
O=C1NCC(c2ccccc2)C1C(=O)N/N=C/c1ccc(Cl)s1 (stereo not drawn)	none
Cc1cc(CN2CCN(CC(=O)Nc3cc(Cl)ccc3-n3cncn3)CC2)no1	none (no result: OX1R antag-1, GPR7 antag, OX1R antag-2, CHO parental Ca)
O=C(CN1CCN(c2ccccn2)CC1)Nc1ccccc1C(=O)Nc1ccccc1	TAAR1 antag 64.5 (no result: GPR7 antag) | nonsel antag count 27.3 | TAAR1 ant conf inactive | Ga16 ag counter inactive | TAAR1 ag count inactive
Cc1cccc(OCC(O)Cn2c(N3CCCCC3)nc3c2c(=O)n(C)c(=O)n3C)c1 (stereo not drawn)	TAAR1 antag 63.6 | nonsel antag count 29.8 | TAAR1 ant conf inactive | Ga16 ag counter inactive | TAAR1 ag count inactive
CC(C)Nc1ccc(Nc2ccnc3cc4ccccc4cc23)cc1	none
COc1cc(C(=O)N/N=C/c2cc([N+](=O)[O-])cs2)cc(OC)c1OC	TAAR1 antag 102.1 | nonsel antag count inactive | TAAR1 ant conf inactive | Ga16 ag counter inactive | TAAR1 ag count inactive
CC(C)(C)c1cc(C(=O)N/N=C/c2ccccn2)n[nH]1	none
COc1cccc(-c2csc(N3CCN(C(=S)NCC(C)C)CC3)n2)c1	TAAR1 antag 65 | nonsel antag count 42 | TAAR1 ant conf inactive | Ga16 ag counter inactive | TAAR1 ag count inactive

From PubChem BioAssay
